Reference: ChEMBL document CHEMBL2177098, “Synthesis and evaluation of novel ¹⁸F labeled 2-pyridinylbenzoxazole and 2-pyridinylbenzothiazole derivatives as ligands for positron emission tomography (PET) imaging of β-amyloid plaques” (J Med Chem, 2012)

Assays:
Spleen [1] = assay: Drug uptake in ICR mouse spleen at 370 kBq/100 ul, iv at 60 mins by gamma-counting analysis; type: ADME, organism-based; settings: in vivo, 1 h
Method in brief: (§1)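 Male ICR mice (5 weeks, about 20 g) got 18F tracer in saline (370 KBq per 100 μL) via tail vein; n = 5 per time point, killed at 2, 10, 30, 60 min. Organs weighed and γ-counted; percent dose per gram wet tissue from comparison with diluted injectate aliquots.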

Bone [2] = assay: Drug uptake in ICR mouse bone at 370 kBq/100 ul, iv at 30 mins by gamma-counting analysis; type: ADME, organism-based, Bone element; settings: in vivo, 0.5 h; method in brief: as §1
Stomach [3] = assay: Drug uptake in ICR mouse stomach assessed per organ at 370 kBq/100 ul, iv at 10 mins by gamma-counting analysis; type: ADME, organism-based; settings: in vivo
Method in brief: (§2)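 Male ICR mice (5 weeks, about 20 g) got 18F tracer in saline (370 KBq per 100 μL) via tail vein; n = 5 per time point, killed at 2, 10, 30, 60 min. Organs removed and γ-counted against diluted injectate; expressed as % injected dose per organ.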

Kidney [4] = assay: Drug uptake in ICR mouse kidney at 370 kBq/100 ul, iv at 10 mins by gamma-counting analysis; type: ADME, organism-based; settings: in vivo; method in brief: as §1
Heart [5] = assay: Drug uptake in ICR mouse heart at 370 kBq/100 ul, iv at 10 mins by gamma-counting analysis; type: ADME, organism-based; settings: in vivo; method in brief: as §1
Blood [6] = assay: Drug uptake in ICR mouse blood at 370 kBq/100 ul, iv at 60 mins by gamma-counting analysis; type: ADME, organism-based; settings: in vivo, 1 h; method in brief: as §1
Bone [7] = assay: Drug uptake in ICR mouse bone at 370 kBq/100 ul, iv at 60 mins by gamma-counting analysis; type: ADME, organism-based, Bone element; settings: in vivo, 1 h; method in brief: as §1
Liver [8] = assay: Drug uptake in ICR mouse liver at 370 kBq/100 ul, iv at 10 mins by gamma-counting analysis; type: ADME, organism-based; settings: in vivo; method in brief: as §1
Kidney [9] = assay: Drug uptake in ICR mouse kidney at 370 kBq/100 ul, iv at 2 mins by gamma-counting analysis; type: ADME, organism-based; settings: in vivo; method in brief: as §1
Brain [10] = assay: Drug uptake in ICR mouse brain at 370 kBq/100 ul, iv at 10 mins by gamma-counting analysis; type: ADME, organism-based; settings: in vivo; method in brief: as §1
Brain [11] = assay: Ratio of drug uptake in brain at 2 mins to drug uptake in brain at 60 mins in ICR mouse at 370 KBq/100 ul, iv; type: ADME, organism-based; settings: in vivo
Method in brief: (§3)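 Normal male ICR mice (5 weeks, about 20 g) received the ¹⁸F tracer in saline (370 KBq per 100 μL) by tail-vein injection. Groups of n = 5 were killed at 2, 10, 30 and 60 min. Organs were removed, weighed and γ-counted against diluted aliquots of the injectate, giving % dose per gram. Stomach and intestine were expressed per organ. The brain ratio is 2 min/60 min uptake. Values are mean ± SD.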

Lung [12] = assay: Drug uptake in ICR mouse lung at 370 kBq/100 ul, iv at 10 mins by gamma-counting analysis; type: ADME, organism-based; settings: in vivo; method in brief: as §1
Stomach [13] = assay: Drug uptake in ICR mouse stomach assessed per organ at 370 kBq/100 ul, iv at 2 mins by gamma-counting analysis; type: ADME, organism-based; settings: in vivo; method in brief: as §2
Blood [14] = assay: Drug uptake in ICR mouse blood at 370 kBq/100 ul, iv at 2 mins by gamma-counting analysis; type: ADME, organism-based; settings: in vivo; method in brief: as §1
Liver [15] = assay: Drug uptake in ICR mouse liver at 370 kBq/100 ul, iv at 60 mins by gamma-counting analysis; type: ADME, organism-based; settings: in vivo, 1 h; method in brief: as §1
Blood [16] = assay: Drug uptake in ICR mouse blood at 370 kBq/100 ul, iv at 30 mins by gamma-counting analysis; type: ADME, organism-based; settings: in vivo, 0.5 h; method in brief: as §1
Spleen [17] = assay: Drug uptake in ICR mouse spleen at 370 kBq/100 ul, iv at 10 mins by gamma-counting analysis; type: ADME, organism-based; settings: in vivo; method in brief: as §1
Stomach [18] = assay: Drug uptake in ICR mouse stomach assessed per organ at 370 kBq/100 ul, iv at 30 mins by gamma-counting analysis; type: ADME, organism-based; settings: in vivo, 0.5 h; method in brief: as §2
Heart [19] = assay: Drug uptake in ICR mouse heart at 370 kBq/100 ul, iv at 60 mins by gamma-counting analysis; type: ADME, organism-based; settings: in vivo, 1 h; method in brief: as §1
Lung [20] = assay: Drug uptake in ICR mouse lung at 370 kBq/100 ul, iv at 2 mins by gamma-counting analysis; type: ADME, organism-based; settings: in vivo; method in brief: as §1
Heart [21] = assay: Drug uptake in ICR mouse heart at 370 kBq/100 ul, iv at 2 mins by gamma-counting analysis; type: ADME, organism-based; settings: in vivo; method in brief: as §1
Brain [22] = assay: Drug uptake in ICR mouse brain at 370 kBq/100 ul, iv at 30 mins by gamma-counting analysis; type: ADME, organism-based; settings: in vivo, 0.5 h; method in brief: as §1
Bone [23] = assay: Drug uptake in ICR mouse bone at 370 kBq/100 ul, iv at 2 mins by gamma-counting analysis; type: ADME, organism-based, Bone element; settings: in vivo; method in brief: as §1
Intestine [24] = assay: Drug uptake in ICR mouse intestine assessed per organ at 370 kBq/100 ul, iv at 30 mins by gamma-counting analysis; type: ADME, organism-based; settings: in vivo, 0.5 h; method in brief: as §2
Spleen [25] = assay: Drug uptake in ICR mouse spleen at 370 kBq/100 ul, iv at 30 mins by gamma-counting analysis; type: ADME, organism-based; settings: in vivo, 0.5 h; method in brief: as §1
Kidney [26] = assay: Drug uptake in ICR mouse kidney at 370 kBq/100 ul, iv at 30 mins by gamma-counting analysis; type: ADME, organism-based; settings: in vivo, 0.5 h; method in brief: as §1
Liver [27] = assay: Drug uptake in ICR mouse liver at 370 kBq/100 ul, iv at 30 mins by gamma-counting analysis; type: ADME, organism-based; settings: in vivo, 0.5 h; method in brief: as §1
Brain [28] = assay: Drug uptake in wild type C57BL6 mouse brain at 370 KBq/100 ul after 1 hr by autoradiographic analysis; type: ADME, tissue-based; settings: in vitro
Method in brief: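 Paraffin brain sections from 12-month-old male control C57BL6 mice were deparaffinized through xylene and graded ethanol, then held in PBS (0.2 M, pH 7.4) for 30 min. They were incubated with the ¹⁸F tracer (370 KBq per 100 μL) for 1 h at room temperature. Sections were washed in 40% EtOH, rinsed with water for 1 min, dried, and exposed to a phosphor plate for 2 h. The same sections were then stained with thioflavin S.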

[29] = Displacement of [125I]-IMPY from amyloid beta (1 to 42) fibrils after 2 hrs by gamma-counting analysis
Method in brief: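 Competition binding with aggregated Aβ1-42 fibrils and [125I]IMPY (60000−100000 cpm/100 μL) in 0.05% BSA (1 mL total); inhibitors 10⁻⁴−10^−8.5 M in ethanol. Incubated 37 °C for 2 h, then GF/B vacuum filtration with PBS (0.02 M, pH 7.4) washes and γ counting. Three repeats; IC50 converted to Ki by Cheng−Prusoff.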

Lung [30] = assay: Drug uptake in ICR mouse lung at 370 kBq/100 ul, iv at 30 mins by gamma-counting analysis; type: ADME, organism-based; settings: in vivo, 0.5 h; method in brief: as §1
Heart [31] = assay: Drug uptake in ICR mouse heart at 370 kBq/100 ul, iv at 30 mins by gamma-counting analysis; type: ADME, organism-based; settings: in vivo, 0.5 h; method in brief: as §1
Spleen [32] = assay: Drug uptake in ICR mouse spleen at 370 kBq/100 ul, iv at 2 mins by gamma-counting analysis; type: ADME, organism-based; settings: in vivo; method in brief: as §1
Brain [33] = assay: Drug uptake in healthy human brain at 370 KBq/100 ul after 1 hr by autoradiographic analysis; type: ADME, tissue-based; settings: in vitro
Kidney [34] = assay: Drug uptake in ICR mouse kidney at 370 kBq/100 ul, iv at 60 mins by gamma-counting analysis; type: ADME, organism-based; settings: in vivo, 1 h; method in brief: as §1
Stomach [35] = assay: Drug uptake in ICR mouse stomach assessed per organ at 370 kBq/100 ul, iv at 60 mins by gamma-counting analysis; type: ADME, organism-based; settings: in vivo, 1 h; method in brief: as §3
Liver [36] = assay: Drug uptake in ICR mouse liver at 370 kBq/100 ul, iv at 2 mins by gamma-counting analysis; type: ADME, organism-based; settings: in vivo; method in brief: as §1
Brain [37] = assay: Drug uptake in ICR mouse brain at 370 kBq/100 ul, iv at 2 mins by gamma-counting analysis; type: ADME, organism-based; settings: in vivo; method in brief: as §1
Intestine [38] = assay: Drug uptake in ICR mouse intestine assessed per organ at 370 kBq/100 ul, iv at 10 mins by gamma-counting analysis; type: ADME, organism-based; settings: in vivo; method in brief: as §2
[39] = n-Octanol-PBS buffer partition coefficient, log D of the compound at 1.5 MBq after 3 mins at pH 7.4; type: physicochemical
Method in brief: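 The tracer was partitioned between n-octanol and PBS by vortexing for 3 min at room temperature, then centrifuged for 5 min at 3000 rpm. Samples of the octanol (50 μL) and aqueous (500 μL) layers were counted. log D is the log of the octanol/PBS counts-per-gram ratio. The octanol layer was repartitioned until values were consistent. Measured in triplicate and repeated three times.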

Intestine [40] = assay: Drug uptake in ICR mouse intestine assessed per organ at 370 kBq/100 ul, iv at 60 mins by gamma-counting analysis; type: ADME, organism-based; settings: in vivo, 1 h; method in brief: as §2
Blood [41] = assay: Drug uptake in ICR mouse blood at 370 kBq/100 ul, iv at 10 mins by gamma-counting analysis; type: ADME, organism-based; settings: in vivo; method in brief: as §1
Bone [42] = assay: Drug uptake in ICR mouse bone at 370 kBq/100 ul, iv at 10 mins by gamma-counting analysis; type: ADME, organism-based, Bone element; settings: in vivo; method in brief: as §1
Intestine [43] = assay: Drug uptake in ICR mouse intestine assessed per organ at 370 kBq/100 ul, iv at 2 mins by gamma-counting analysis; type: ADME, organism-based; settings: in vivo; method in brief: as §2
Brain [44] = assay: Drug uptake in ICR mouse brain at 370 kBq/100 ul, iv at 60 mins by gamma-counting analysis; type: ADME, organism-based; settings: in vivo, 1 h; method in brief: as §1
Lung [45] = assay: Drug uptake in ICR mouse lung at 370 kBq/100 ul, iv at 60 mins by gamma-counting analysis; type: ADME, organism-based; settings: in vivo, 1 h; method in brief: as §1

## CNc1ccc(-c2nc3cc(OCCOCCOCC[18F])ccc3o2)cn1
Spleen [1]
  Drug uptake: 1.79 % ID/g
Bone [2]
  Drug uptake: 2.46 % ID/g
Stomach [3]
  Drug uptake: 12.32 %ID
Kidney [4]
  Drug uptake: 4.79 % ID/g
Heart [5]
  Drug uptake: 3.35 % ID/g
Blood [6]
  Drug uptake: 2.74 % ID/g
Bone [7]
  Drug uptake: 3.93 % ID/g
Liver [8]
  Drug uptake: 9.32 % ID/g
Kidney [9]
  Drug uptake: 8.51 % ID/g
Brain [10]
  Drug uptake: 2.05 % ID/g
Brain [11]
  Ratio: 2.28
Lung [12]
  Drug uptake: 3.15 % ID/g
Stomach [13]
  Drug uptake: 5.08 %ID
Blood [14]
  Drug uptake: 5.07 % ID/g
Liver [15]
  Drug uptake: 4.21 % ID/g
Blood [16]
  Drug uptake: 3.16 % ID/g
Spleen [17]
  Drug uptake: 2.64 % ID/g
Stomach [18]
  Drug uptake: 12.93 %ID
Heart [19]
  Drug uptake: 2.5 % ID/g
Lung [20]
  Drug uptake: 5.3 % ID/g
Heart [21]
  Drug uptake: 5.5 % ID/g
Brain [22]
  Drug uptake: 2.06 % ID/g
Bone [23]
  Drug uptake: 1.75 % ID/g
Intestine [24]
  Drug uptake: 28.65 %ID
Spleen [25]
  Drug uptake: 2.18 % ID/g
Kidney [26]
  Drug uptake: 3.73 % ID/g
Liver [27]
  Drug uptake: 6.47 % ID/g
Brain [28]
  Drug uptake: Not Active
[29]
  Ki: 0.0769 µM
Lung [30]
  Drug uptake: 2.81 % ID/g
Heart [31]
  Drug uptake: 3.16 % ID/g
Spleen [32]
  Drug uptake: 4.13 % ID/g
Brain [33]
  Drug uptake: Not Active
Kidney [34]
  Drug uptake: 2.54 % ID/g
Stomach [35]
  Drug uptake: 12.02 %ID
Liver [36]
  Drug uptake: 14.22 % ID/g
Brain [37]
  Drug uptake: 4.05 % ID/g
Intestine [38]
  Drug uptake: 22.9 %ID
[39]
  logD at 0.05 h: 2.86
Intestine [40]
  Drug uptake: 25.16 %ID
Blood [41]
  Drug uptake: 3.04 % ID/g
Bone [42]
  Drug uptake: 1.92 % ID/g
Intestine [43]
  Drug uptake: 10.81 %ID
Brain [44]
  Drug uptake: 1.78 % ID/g
Lung [45]
  Drug uptake: 2.34 % ID/g
